Experimental data: ChEMBL document CHEMBL1141864, “Structure-activity relationships in 1,4-benzodioxan-related compounds. 8.(1) {2-[2-(4-chlorobenzyloxy)phenoxy]ethyl}-[2-(2,6-dimethoxyphenoxy)ethyl]amine (clopenphendioxan) as a tool to highlight the involvement of alpha1D- and alpha1B-adrenoreceptor subtypes in the regulation of human PC-3 …” (J Med Chem, 2005)
Activity calls are given as the source filed them. The rule behind the calls is not given here.

What was measured:
PC-3 [1] = test: Ability to stimulate PC3 cell proliferation by BrdU incorporation using colorimetric ELISA at 50 uM; format: functional, Homo sapiens
Summary of the method: (§1)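 PC-3 cells (DMEM, 10% FBS, 2 mM L-glutamine) seeded at 7 × 10⁴/well, settled 24 h at 37 °C, 5% CO₂. NE added (0, 0.1, 1, 10, 50 μM) for 16 h. BrdU present during the last 4 h; incorporation read by colorimetric BrdU cell-proliferation ELISA. Expressed as % growth vs untreated. Mean ± SD of three separate experiments.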

PC-3 [2] = test: Ability to stimulate PC3 cell proliferation by BrdU incorporation using colorimetric ELISA at 10 uM; format: functional, Homo sapiens; summary of the method: as §1
PC-3 [3] = test: Inhibition of NE-induced increase of PC3 cell proliferation using ELISA BrdU; format: functional, cell-based; conditions: Homo sapiens
Summary of the method: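 PC-3 cells (7×10^4/well) plated 24 h, then given noradrenaline (0–50 μM) alone or with antagonist (1 μM, or 0.5 μM for one compound) for 16 h. BrdU added for the last 4 h and read by colorimetric ELISA as % growth; mean ± SD of three experiments.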

[4] = biological target: T1, Alpha-1A adrenergic receptor (Rattus norvegicus) (UniProt P43140); test: ADRA1A blocking activity assessed by antagonism of (-)-NE induced contractions on isolated rat prostatic vas deferens; format: functional, tissue-based
T1 sequence (whole entry): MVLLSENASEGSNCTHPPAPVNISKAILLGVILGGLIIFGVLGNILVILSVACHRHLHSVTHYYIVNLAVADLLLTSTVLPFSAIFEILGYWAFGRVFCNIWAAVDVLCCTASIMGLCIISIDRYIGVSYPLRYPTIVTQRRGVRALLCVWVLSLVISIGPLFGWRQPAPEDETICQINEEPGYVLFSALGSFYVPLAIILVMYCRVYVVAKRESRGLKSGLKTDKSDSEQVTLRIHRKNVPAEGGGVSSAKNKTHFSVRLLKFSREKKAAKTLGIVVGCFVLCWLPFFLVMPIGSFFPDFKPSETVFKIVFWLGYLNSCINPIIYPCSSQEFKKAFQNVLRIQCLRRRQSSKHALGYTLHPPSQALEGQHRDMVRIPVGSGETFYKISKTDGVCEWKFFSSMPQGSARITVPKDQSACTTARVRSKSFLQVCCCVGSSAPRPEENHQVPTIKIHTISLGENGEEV
Summary of the method: (§2)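 Isolated rat tissue: each antagonist concentration tested four times over 0.01–1 μM; pK_B calculated by van Rossum method from shifts of (-)-noradrenaline contraction curves (vas deferens, α1A; thoracic aorta, α1D) or (-)-phenylephrine contraction curves (spleen, α1B).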

[5] = biological target: T2, Alpha-1B adrenergic receptor (Rattus norvegicus) (UniProt P15823); test: ADRA1B blocking activity assessed by antagonism of (-)-phenylephrine induced contractions on isolated rat spleen; format: functional, tissue-based; summary of the method: as §2
T2 sequence (whole entry): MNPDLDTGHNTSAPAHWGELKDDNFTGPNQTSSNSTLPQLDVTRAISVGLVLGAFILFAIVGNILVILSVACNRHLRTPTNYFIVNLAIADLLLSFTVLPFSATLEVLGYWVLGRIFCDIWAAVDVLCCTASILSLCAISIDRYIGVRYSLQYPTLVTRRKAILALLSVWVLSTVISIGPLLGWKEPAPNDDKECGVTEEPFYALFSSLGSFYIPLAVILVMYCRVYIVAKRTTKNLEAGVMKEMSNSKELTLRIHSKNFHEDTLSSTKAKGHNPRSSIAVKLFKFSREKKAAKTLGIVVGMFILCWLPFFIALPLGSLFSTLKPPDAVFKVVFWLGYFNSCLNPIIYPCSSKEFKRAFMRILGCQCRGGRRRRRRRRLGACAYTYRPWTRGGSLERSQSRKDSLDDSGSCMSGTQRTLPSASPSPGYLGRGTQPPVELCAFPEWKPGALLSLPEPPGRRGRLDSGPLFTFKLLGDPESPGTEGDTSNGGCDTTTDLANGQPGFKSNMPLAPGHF

PC-3 [6] = test: Cytotoxic activity on human PC3 prostate cancer cells by SRB assay; format: functional; conditions: Homo sapiens, PC-3
Summary of the method: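 NCI-protocol SRB assay on PC-3 cells grown in DMEM/10% FBS/2 mM glutamine. Seeded 24 h, then compounds in medium for 48 h at 37 °C, 5% CO2, in quadruplicate. A time-zero plate was read. Cells TCA-fixed, stained with 0.4% SRB, absorbance at 520 nm. GI50, TGI and LC50 interpolated from % growth versus log concentration.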

[7] = biological target: T3, Alpha-1D adrenergic receptor (Rattus norvegicus) (UniProt P23944); test: ADRA1D blocking activity assessed by antagonism of (-)-NE induced contractions on isolated rat thoracic aorta; format: functional, tissue-based; summary of the method: as §2
T3 sequence (whole entry): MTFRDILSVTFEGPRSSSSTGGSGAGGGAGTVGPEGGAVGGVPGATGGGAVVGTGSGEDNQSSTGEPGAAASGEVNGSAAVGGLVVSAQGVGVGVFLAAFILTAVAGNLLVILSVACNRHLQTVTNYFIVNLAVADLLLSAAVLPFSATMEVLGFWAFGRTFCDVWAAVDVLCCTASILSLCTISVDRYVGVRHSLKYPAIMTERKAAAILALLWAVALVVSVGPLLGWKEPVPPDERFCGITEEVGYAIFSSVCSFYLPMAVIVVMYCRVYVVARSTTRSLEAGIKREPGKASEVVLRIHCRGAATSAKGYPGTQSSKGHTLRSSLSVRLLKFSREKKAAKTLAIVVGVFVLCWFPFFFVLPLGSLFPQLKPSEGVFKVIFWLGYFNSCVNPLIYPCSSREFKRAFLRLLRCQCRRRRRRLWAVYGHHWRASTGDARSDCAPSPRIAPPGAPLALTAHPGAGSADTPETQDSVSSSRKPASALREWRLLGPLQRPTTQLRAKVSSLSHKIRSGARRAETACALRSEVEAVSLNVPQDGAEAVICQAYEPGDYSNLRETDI

Structure (SMILES)	Activity (PC-3 [1])	Activity (PC-3 [2])	Activity (PC-3 [3])	pKb [4]	pKb [5]	TGI (PC-3 [6])	pKb [7]	GI50 (PC-3 [6])	LC50 (50% lethal concentration) (PC-3 [6])
NC[C@H](O)c1ccc(O)c(O)c1 [NOREPINEPHRINE]	65%	33%							
COc1cc2nc(N3CCN(C(=O)C4COc5ccccc5O4)CC3)nc(N)c2cc1OC (centres undefined) [DOXAZOSIN]			inactive	8.69	9.51	49 µM	8.97		
COc1cccc(OC)c1OCCNCCOc1ccccc1OCc1ccc(OC(C)C)cc1				8.17	8.62	17.8 µM	9.14	2 µM	63.1 µM
CCOc1ccc(COc2ccccc2OCCNCCOc2c(OC)cccc2OC)cc1				8.5	8.23	18.2 µM	9.11	5.2 µM	51.3 µM
